From ChEMBL document CHEMBL1123606, “1,3-Diarylpyrazolo[4,5-c]- and -[5,4-c]quinolin-4-ones. 4. Synthesis and specific inhibition of benzodiazepine receptor binding” (J Med Chem, 1987)

How the values were obtained:
[1] = Displacement of 3[H]Flunitrazepam from GABA-A central benzodiazepine receptor of bovine brain membranes; format: cell membranes, Bos taurus
How it was run: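 Bovine brain membranes (0.4–0.5 mg protein) were incubated in triplicate with 0.6 nM [3H]flunitrazepam in 50 mM Tris-HCl at 0 °C for 90 min. Displacers were added in ethanol, at seven concentrations each. Nonspecific binding was defined with 10 μM diazepam. Samples were diluted with cold buffer, filtered on glass fibre and counted by scintillation. IC50 was taken from log-probit analysis; values are means ± SEM of seven determinations.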

Bos taurus [2] = organism: Bos taurus; experiment: Displacement of 3[H]Flunitrazepam from GABA-A central benzodiazepine receptor of bovine brain membranes at 3.4 uM; format: cell membranes
How it was run: (§1)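 A single-concentration screen against specific [3H]flunitrazepam (0.6 nM) binding to bovine brain membranes (0.4–0.5 mg protein). Incubation was in 50 mM Tris-HCl at 0 °C for 90 min, with compounds added in ethanol. Diazepam at 10 μM defined nonspecific binding. Bound ligand was collected by rapid glass-fibre filtration and counted by scintillation. Percent inhibition is given as means ± SEM of five determinations.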

Bos taurus [3] = organism: Bos taurus; experiment: Displacement of 3[H]Flunitrazepam from GABA-A central benzodiazepine receptor of bovine brain membranes at 34 uM; format: cell membranes; how it was run: as §1

## COc1ccc(-n2nc3c4ccccc4[nH]cc-3c2=O)cc1
[1]
  IC50: 0.1 nM

## Cn1c(=O)c2c(-c3ccccc3)nn(-c3cccc(Br)c3)c2c2ccccc21
[1]
  IC50: 100 nM

## O=C1C2C=Nc3ccccc3C2=NN1c1ccccc1 (stereo not given) [CGS-8216]
[1]
  IC50: 0.4 nM

## Cn1c(=O)c2c(c(-c3ccccc3)nn2-c2ccccc2)c2ccccc21
Bos taurus [2]
  inhibition: 21%

## Cc1cccc(-n2nc(-c3ccccc3)c3c(=O)n(C)c4ccccc4c32)c1
[1]
  IC50: 90 nM

## Cn1c(=O)c2c(-c3ccccc3)nn(-c3ccc(Cl)cc3)c2c2ccccc21
[1]
  IC50: 1160 nM

## Oc1nc2ccccc2c2c1c(-c1ccccc1)nn2-c1cccc(Br)c1
[1]
  IC50: 1500 nM

## O=C1C2C=Nc3ccccc3C2=NN1c1ccc(Cl)cc1 (stereo not given) [CGS-9896]
[1]
  IC50: 0.6 nM

## Cn1c(=O)c2c(-c3ccccc3)nn(-c3cccc(Cl)c3)c2c2ccccc21
[1]
  IC50: 70 nM

## Cc1ccc(-n2nc(-c3ccccc3)c3c(O)nc4ccccc4c32)cc1
[1]
  IC50: 39000 nM

## Cc1ccc(-n2nc(-c3ccccc3)c3c(=O)n(C)c4ccccc4c32)cc1
[1]
  IC50: 1100 nM

## Oc1nc2ccccc2c2c1c(-c1ccccc1)nn2-c1ccccc1
[1]
  IC50: 21000 nM

## Oc1nc2ccccc2c2c1c(-c1ccccc1)nn2-c1ccc(Cl)cc1
[1]
  IC50: 30000 nM

## Oc1nc2ccccc2c2c(-c3ccccc3)nn(-c3cccc(Cl)c3)c12
Bos taurus [3]
  inhibition: 8%

## CNC1=Nc2ccc(Cl)cc2C(c2ccccc2)=[N+]([O-])C1 [CHLORDIAZEPOXIDE]
[1]
  IC50: 0.79 nM

## Oc1nc2ccccc2c2c(-c3ccccc3)nn(-c3ccccc3)c12
Bos taurus [3]
  inhibition: 10%

## Oc1nc2ccccc2c2c1c(-c1ccccc1)nn2-c1cccc(Cl)c1
[1]
  IC50: 3000 nM

## CN1C(=O)CN=C(c2ccccc2)c2cc(Cl)ccc21 [DIAZEPAM]
[1]
  IC50: 0.025 nM

## Cc1cccc(-n2nc(-c3ccccc3)c3c(O)nc4ccccc4c32)c1
[1]
  IC50: 3000 nM

## Cn1c(=O)c2c(-c3ccccc3)nn(-c3ccccc3)c2c2ccccc21
[1]
  IC50: 3100 nM
